Bioassay records deposited in PubChem by several laboratories.
A selection: hits, their analogues and other compounds. The true share with any hit is near 2.1%.
LMPTP inh = LMPTP (human) inhibition; recombinant LMPTP-A, OMFP fluorogenic substrate, fluorescence intensity; inhibition, % at 20 µM; hit rate 0.22% among 360,000; AID 651560;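 active = compounds that cut the enzyme signal by at least half of the control window in the single-dose screen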;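 also: plate controls were DMSO wells with enzyme plus substrate for no effect and substrate without enzyme for full effect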
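Assay system: LMPTP-A, protein tyrosine phosphatase of low molecular weight / Medium: pH 6.0 Bis-Tris buffer with DTT and Triton X-100 / Schedule: 50 min enzyme reaction at room temperature, protected from light / Measured by: endpoint fluorescence intensity from OMFP dephosphorylation / Read-out basis: % inhibition relative to no-enzyme and uninhibited control wells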
GRK2 inh = blocks RNA aptamer binding to human GRK2 | bead flow cytometry, FAM-aptamer displacement from GRK2 | inhibition of aptamer binding, % at 10 µM | hit rate 0.59% among 330,000 | P25098;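 active = inhibition of aptamer binding above 40%, roughly 3 SD of noise, on plates passing a quality check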;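 also: median bead fluorescence of bound FAM aptamer so fluorescent compounds give negative values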
Target sequence (P25098 whole entry, looked up): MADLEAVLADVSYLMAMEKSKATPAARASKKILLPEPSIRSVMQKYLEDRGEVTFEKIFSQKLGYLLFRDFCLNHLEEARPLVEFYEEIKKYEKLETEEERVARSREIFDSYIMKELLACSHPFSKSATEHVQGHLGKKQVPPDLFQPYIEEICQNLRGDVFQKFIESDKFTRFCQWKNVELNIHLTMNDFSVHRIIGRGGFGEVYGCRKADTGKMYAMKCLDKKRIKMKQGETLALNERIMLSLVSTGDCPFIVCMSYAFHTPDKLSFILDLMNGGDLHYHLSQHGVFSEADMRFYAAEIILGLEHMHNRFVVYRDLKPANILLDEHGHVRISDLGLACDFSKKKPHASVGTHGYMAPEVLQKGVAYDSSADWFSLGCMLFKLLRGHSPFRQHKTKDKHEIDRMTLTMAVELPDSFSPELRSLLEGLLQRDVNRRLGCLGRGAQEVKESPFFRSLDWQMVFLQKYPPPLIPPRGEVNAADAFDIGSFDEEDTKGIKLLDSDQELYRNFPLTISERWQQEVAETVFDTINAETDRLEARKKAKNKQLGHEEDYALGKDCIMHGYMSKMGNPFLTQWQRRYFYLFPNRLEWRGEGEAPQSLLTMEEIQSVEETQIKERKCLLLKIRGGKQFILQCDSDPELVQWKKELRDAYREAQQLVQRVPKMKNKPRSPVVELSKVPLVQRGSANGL
DNMT1 block = inhibitors of human DNMT1; P26358; DNMT1 molecular beacon, Hinp1I cleavage, fluorescence; inhibition (reported as % activation of signal), % at 10 µM; hit rate 0.83% among 360,000; in the data active = inhibition above about 50%
STEP inh = STEP (human) phosphatase inhibition. P54829. hit rate 0.25% among 360,000. AID 588621. recombinant STEP, OMFP fluorogenic substrate, fluorescence. inhibition, % at 20 µM;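 active = inhibition at 20 µM, scaled per plate between control wells, above about 37%, limit read from the data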;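 also: 0% = DMSO with enzyme and substrate and 100% = substrate only without enzyme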
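System: STEP phosphatase, cell-free reaction; Buffer or medium: Bis-Tris pH 6.0 buffer with DTT, detergent; Incubation: 20 min at room temperature, dark; Measured by: fluorescence, 480/540 nm.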
Scp-1 inhibitor = inhibitors of human Scp-1 phosphatase | Recombinant Scp1, phosphopeptide, malachite green phosphate absorbance | inhibition, % at 20 µM | hit rate 0.88% among 340,000;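 active = inhibition above about 50% at 20 µM, limit read from the data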;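 also: plate controls were DMSO wells with enzyme for no effect and wells lacking enzyme for full effect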
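Material – SCP-1 phosphatase catalytic domain, residues 76-261 · Buffer or medium – Acidic Tris acetate buffer with magnesium and detergent · Also added – Phospho 17-mer peptide substrate · Compound – single 20 µM dose, 1% DMSO · Times – 45 min room-temperature reaction, 5 min colour, 30 min stabiliser · Technique – Phosphate-binding colour reagent, absorbance read at 630 nm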
SUMO1-SIM PPI = modulators of human SUMO1-mediated protein-protein interactions; SUMO1 binding to a labelled peptide, TR-FRET, 1 h; P63165; hit rate 0.33% among 360,000; inhibition, % at 20 µM; in the data active = inhibition above about 37%
Target sequence (P63165 whole entry, looked up): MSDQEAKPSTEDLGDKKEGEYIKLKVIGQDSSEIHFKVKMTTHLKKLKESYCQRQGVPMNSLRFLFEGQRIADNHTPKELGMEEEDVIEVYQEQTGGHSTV
DNMT1 interf DR = beacon fluorescence artifact, dose response counter-screen. shares compounds with DNMT1 block. molecular beacon fluorescence, spectral interference counter-screen. IC50, µM. 200 tested, under 10 active. AID 602382; call rule not given here
DNMT1 inh conf = DNMT1 inhibition confirmation, single concentration; inhibition, % at 10 µM; DNMT1 molecular beacon HinP1I cleavage, fluorescence; shares compounds with DNMT1 block; hit rate 8% among 2,300;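 active = average inhibition of at least 30% in the single-concentration confirmation test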
Beacon interf = counter-screen for DNMT1 inhibitors: spectral interference; shares compounds with DNMT1 block; DNMT1 molecular beacon spectral interference counterscreen, fluorescence 485/520; activation (fluorescence interference), % at 10 µM; hit rate 1% among 2,300;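 active = activation of at least 30% at 10 µM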;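 also: DNMT1 catalytic domain with a HinP1I cleavage step and a FAM/dabcyl DNA beacon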
Starred values were filed as active, the others as inactive; · = no result given.

SMILES | LMPTP inh | GRK2 inh | DNMT1 block | STEP inh | Scp-1 inhibitor | SUMO1-SIM PPI | DNMT1 inh conf | Beacon interf | others
Nc1cc(S(=O)(=O)Nc2ccc(Cl)cc2)ccc1N1CCOCC1 | 1.8 | 0.0 | 169.1* | 12.7 | -0.7 | 0.6 | 2.0 | 3.5
Cn1cccc1CC(=O)N/N=C/c1cccc([N+](=O)[O-])c1 | -0.4 | 0.0 | 94.0* | -1.7 | 0.6 | -6.2 | 2.8 | 5.8
CC(C)=CCC1=C(OCC(=O)O)C(=O)c2ccccc2C1=O | 6.0 | 1.0 | 70.6* | 8.5 | -4.2 | 26.7 | -4.0 | 1.1
CCOc1ccccc1-n1nnnc1SCC(=O)NC(=O)NCc1ccco1 | 10.9 | 1.0 | 59.6* | -15.1 | 48.2 | 4.9 | 1.4 | 5.2
CCOc1ccc(Oc2ccc(NS(=O)(=O)c3ccc(CCC(=O)O)cc3)cc2)cc1 | -1.0 | · | -0.6 | 3.5 | · | 8.9 | · | ·
C=CCn1c(C)nnc1SCC(=O)Nc1ccccc1C(=O)NC1CC1 | -1.5 | · | 2.5 | 0.6 | -3.8 | 0.0 | · | ·
O=C(O)CN1CCN(CC(=O)O)CCN(CC(=O)O)CCN(CC(=O)O)CC1 | -1.1 | 3.0 | 3.1 | -3.1 | -11.3 | 16.2 | · | ·
C[C@H]1CN([C@@H](C)CO)C(=O)c2cc(C3=CCCC3)cnc2O[C@@H]1CN(C)C(=O)c1ccncc1 | -2.4 | · | 3.8 | -0.3 | · | 10.9 | · | ·
CC(=C\C(=O)O)/C(=C/c1ccc(C)o1)C(=O)O | -2.4 | 13.0 | 77.7* | -0.6 | 55.7* | -1.3 | 9.4 | 14.1
COc1ccc(S(=O)(=O)N2CCCCC2)cc1NC(=O)C1CC1(Cl)Cl (stereo not given) | 0.9 | · | 1.4 | -3.1 | · | -1.3 | · | ·
O=C(c1ccccc1)N1N=C(c2ccccc2)CC1c1cccs1 (stereo not given) | 4.8 | 6.0 | 89.3* | 1.3 | -18.9 | -1.5 | 0.8 | 3.6
CCCCCCCCN1C(=O)[C@H](CC(=O)NCCc2ccccc2OC)C[C@@]2(C(=O)OC)CC(C)(C)CC=C12 | 7.8 | · | · | · | · | -0.4 | · | ·
Cc1c(C)c2cc(Cl)c(OCC(=O)Nc3ccccn3)cc2oc1=O | -0.5 | · | 64.5* | -1.9 | · | 70.5* | 2.7 | 3.7
O=C(c1cccc(Cl)c1)N1CCN(Cc2ccc3c(c2)OCO3)CC1 | 0.0 | 3.0 | 90.2* | 0.1 | -4.7 | 5.3 | 1.6 | 2.1
CCC1CCc2sc(C(=O)O)cc2C1 (stereo not given) | -2.4 | 0.0 | 3.9 | -7.7 | -9.6 | 2.9 | · | ·
Cc1cc(NC(=O)c2cc(C3CC3)on2)no1 | -0.4 | 3.0 | 55.9* | -0.5 | -1.2 | 3.6 | 0.8 | -0.6
O=C(O)c1ccc2c(=O)n3c(nc2c1)/C(=C/c1cccc(O)c1)CC3 | 0.1 | 13.0 | -0.2 | 1.8 | -0.5 | -1.3 | · | ·
C=C(C)[C@@H]1CCC2(C(=O)O)CC[C@]3(C)[C@H](CC[C@@H]4[C@@]5(C)CCC(=O)C(C)(C)[C@@H]5CC[C@]43C)[C@@H]12 (stereo not given in full) | 2.1 | 1.0 | 55.0* | 0.9 | 4.4 | 2.4 | 1.0 | -7.8
CN1/C(=C\C=N\O)C(C)(C)c2ccccc21 | -1.9 | 6.0 | -8.8 | -2.0 | -3.7 | 3.0 | · | ·
O=C(Nc1nc(-c2ccco2)c(-c2ccco2)s1)c1c(F)cccc1Cl | 5.3 | 3.0 | 69.7* | 1.2 | -8.6 | 5.5 | 6.2 | 21.9
CC(C)(C)CNC(=O)C1(C)CCN1C(=O)c1ccccc1CCc1ccccc1 (stereo not given) | 0.3 | · | 0.0 | 0.6 | · | -0.1 | · | ·
CC(C)(C)c1ccc(/C=N/NC(=O)C2CCCC2)cc1 | 1.6 | 0.0 | 76.8* | -2.2 | -1.8 | -7.2 | 1.1 | 2.1
CC(C)Cc1nnc(NC(=O)Cc2cccs2)s1 | 5.5 | 2.0 | 63.0* | 9.8 | 18.9 | 0.8 | 19.9 | -3.4
CCC(=O)N1CCc2cc(S(=O)(=O)CCC(=O)NCc3ccc(OC)cc3)ccc21 | -1.5 | 4.0 | 0.5 | -3.5 | 4.0 | 0.3 | · | ·
O=C(Nc1ccc(Br)cc1F)c1nc[nH]c1C(=O)N1CCc2ccccc2C1 | -0.8 | · | 3.5 | -1.3 | · | -0.8 | · | ·
SMILES | LMPTP inh | GRK2 inh | DNMT1 block | STEP inh | Scp-1 inhibitor | SUMO1-SIM PPI | DNMT1 inh conf | Beacon interf | others
NC(=O)c1sc2nc3c(c(-c4ccco4)c2c1N)CCC3 | 1.7 | 3.0 | 74.6* | 4.6 | 0.3 | 13.1 | 12.0 | 11.6
Cc1ccc(C(=O)N[C@H](C(=O)OCc2nnc(-c3ccccc3)o2)C(C)C)cc1 | 1.2 | 0.0 | -4.6 | -2.0 | 0.8 | 3.9 | · | ·
COC(=O)[C@@]1(Sc2ccc(C)cc2)CC(=O)N(C(=O)c2ccccc2)[C@@H]1c1ccccc1 | 1.0 | · | · | · | · | 4.6 | · | ·
Clc1ccc(C(c2cccs2)N2CCNCC2)cc1 (stereo not given) | -1.4 | · | 1.4 | -1.3 | · | -6.7 | · | ·
CCCCn1c(NC(=O)CC)c(C#N)c2nc3ccccc3nc21 | -0.5 | 0.0 | 73.6* | 27.7 | 11.3 | -17.7 | 0.9 | 2.2
Cc1ccc(C(=O)N[C@H](C(=O)OCc2cc(=O)n3c(n2)sc2ccccc23)C(C)C)cc1 | 6.0 | 0.0 | 84.0* | 6.0 | 45.8 | 1.3 | 3.4 | -0.7
CC(NC(=O)CN(c1ccc(Cl)cc1)S(C)(=O)=O)c1ccccc1 (stereo not given) | -0.7 | 1.0 | 57.5* | -2.5 | -9.5 | 0.8 | 6.7 | 5.0
Cc1cc(C)cc(-n2c3nc4ccccc4nc3c3c(=O)n(Cc4ccco4)cnc32)c1 | 56.3* | 5.0 | 98.1* | 2.0 | 4.6 | -0.2 | -0.1 | -3.8
O=C(O)COc1ccccc1C1C2C(=O)N(c3ccccc3)C(=O)C2ON1c1ccccc1 (stereo not given) | -0.3 | 0.0 | -6.6 | -2.2 | -1.6 | 1.8 | · | ·
O=C(COc1ccc(/C=N/NS(=O)(=O)c2ccccc2)cc1)Nc1ccccc1 | 0.9 | 1.0 | 17.8 | 0.3 | -4.4 | -0.8 | · | ·
Cc1ccc2nc(/C(C#N)=C\c3ccc(Oc4ccc([N+](=O)[O-])cn4)cc3)[nH]c2c1 | 0.2 | 0.0 | 53.8* | 0.8 | 10.6 | -12.7 | 6.2 | 2.6
COc1cccc(C(NC(C)=O)c2nc(-c3cccc(C#N)c3)cs2)c1 (stereo not given) | 0.8 | · | -2.4 | -2.2 | · | -4.4 | · | ·
Cc1ccc(C)c(S(=O)(=O)N2CCN(C(=O)/C=C/c3ccco3)CC2)c1 | 3.4 | 0.0 | 75.7* | -1.2 | 23.1 | -1.1 | 6.6 | 1.8
CC(C=NNC(=O)C(=O)NN=CC(C)=Cc1ccccc1)=Cc1ccccc1 | -0.9 | · | 63.4* | 0.5 | -10.5 | -3.9 | 1.5 | 3.8
